TAAR1 antag = human TAAR1 antagonism. AID 624466. actives 1.5% (n = 360,000). CHO RD-HGA16 TAAR1, Fluo-8 calcium fluorescence, antagonist. inhibition, % at 3 µM. Q96RJ0;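 active = inhibition above a per-plate cutoff, the mean inhibition of test compounds on that plate plus 3 SD, cut at about 49% in these data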
Target sequence (Q96RJ0 whole entry, looked up): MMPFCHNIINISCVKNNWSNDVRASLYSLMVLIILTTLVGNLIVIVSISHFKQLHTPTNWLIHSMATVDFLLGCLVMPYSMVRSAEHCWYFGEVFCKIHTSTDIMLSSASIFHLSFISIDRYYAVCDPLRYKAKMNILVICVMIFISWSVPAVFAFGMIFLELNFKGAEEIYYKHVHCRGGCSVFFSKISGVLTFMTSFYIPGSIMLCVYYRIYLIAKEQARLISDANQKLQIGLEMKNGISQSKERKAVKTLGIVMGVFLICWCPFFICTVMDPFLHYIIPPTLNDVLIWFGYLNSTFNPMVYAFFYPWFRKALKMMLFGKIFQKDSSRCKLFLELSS
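Material: RD-HGA16 CHO cells with stable hTAAR1 and Gα16; Dosing: single nominal final test compound concentration of 3 µM; Schedule: seeding 17-24 h prior, 75-min 37 °C, 30-min RT dye loading; Detection: kinetic Fluo-8 calcium fluorescence measurement; Measure: % inhibition from peak post-agonist over basal fluorescence ratio; Benchmarks: vehicle and agonist controls.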
TAAR1 agonist = human TAAR1 agonism. Q96RJ0. CHO RD-HGA16 TAAR1, Fluo-8 calcium fluorescence; vehicle wells 0%, saturating PEA agonist 100%. activation, % at 3 µM. actives 0.99% (n = 360,000);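 active = activation above the mean activation of all test compounds in the run plus 3 SD, cut at about 38% in these data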
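Benchmarks: low control DMSO, high control PEA (EC100); System: CHO RD-HGA16 cells carrying human TAAR1 plus Gα16; Detection: Fluo-8 fluorescence, 5 s baseline then 140 s kinetic read; Schedule: 17-24 h plating, Fluo-8 75 min 37 °C, 30 min RT; Read-out basis: % activation from peak over basal fluorescence ratio, DMSO-to-PEA scaled.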
CHO parental Ca = counter-screen for OX1R antagonists: effect in parental CHO cells | parental CHO-K1, ATP-induced calcium, Fluo-8 fluorescence | actives 0.63% (n = 330,000) | inhibition, % at 5.6 µM;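 active = inhibition above that plate's mean sample inhibition plus 3 SD, cut at about 26% in these data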
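Assay system: untransfected parental CHO cell line. Also added: ATP agonist challenge. Dosing: one dose, 5.6 µM nominal. Measured by: Fluo-8 fluorescence. Read-out: % inhibition. Benchmarks: ATP wells versus no-ATP DMSO wells. Repeats: no replicates.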
OX1R antag-1 = blocks the human orexin 1 receptor; O43613; CHO/OX1R cells, Fluo-8 calcium fluorescence, orexin A; inhibition, % at 5 µM; actives 0.43% (n = 330,000); AID 434989;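 active = inhibition above its plate's threshold, mean inhibition of all tested compounds on the plate plus 3 SD, cut at about 37% in these data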
GPR7 antagonist = blocks human GPR7 receptor signaling; inhibition, % at 4.4 µM; P48145; actives 1.1% (n = 290,000); AID 1861; GPR7-expressing cells, fluorescence antagonist assay; in the data active = inhibition above about 16%, passing the limit was not always enough;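 note: cells stimulated with the agonist NPW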
Target sequence (P48145 whole entry, looked up): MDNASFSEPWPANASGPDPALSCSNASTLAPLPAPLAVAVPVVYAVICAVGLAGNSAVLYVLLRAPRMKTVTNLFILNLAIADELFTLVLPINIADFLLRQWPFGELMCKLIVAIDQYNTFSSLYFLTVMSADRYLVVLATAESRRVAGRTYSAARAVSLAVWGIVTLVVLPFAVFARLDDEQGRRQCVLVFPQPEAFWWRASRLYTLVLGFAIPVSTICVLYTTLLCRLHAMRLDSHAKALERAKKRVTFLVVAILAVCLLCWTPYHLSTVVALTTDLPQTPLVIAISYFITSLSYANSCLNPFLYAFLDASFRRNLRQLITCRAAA
OX1R antag-2 = antagonists of human orexin 1 receptor (OX1R); OX1R-expressing cells, FRET antagonist read-out; inhibition, % at 6.6 µM; actives 1.8% (n = 330,000); AID 485270; in the data active = inhibition mostly above about 38%, no sharp cut-off; inactive = mostly below about 40%
OX1R HTRF conf = OX1R (human) antagonism, HTRF confirmed. shares compounds with OX1R antag-2. AID 492964. OX1R-expressing cells, HTRF antagonist assay. inhibition, % at 6.6 µM. actives 49% (n = 1,800); in the data active = inhibition above about 55%;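 note: CHO cells expressing OX1R stimulated with orexin A at about EC80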
CHO-K1 HTRF = signal in parental CHO-K1 cells, OX1R antagonist counter-screen; actives 48% (n = 1,800); inhibition, % at 6.6 µM; AID 493232; HTRF counterscreen; shares compounds with OX1R antag-2; in the data active = inhibition above about 17%
Of the large screens only hits and unclear results are named; the others gave an inactive call (follow-up assays come after a bar, where shown). Rows were chosen to be rich in hits. Some 4.6% of all compounds tested hit in one or more screens of this group.

CC1CCCC/C1=N\Nc1ccc(S(N)(=O)=O)cc1[N+](=O)[O-] (centres undefined)	OX1R antag-2 116 | OX1R HTRF conf inactive | CHO-K1 HTRF 26
O=C(c1ccc([N+](=O)[O-])cc1[N+](=O)[O-])n1cnc2ccccc21	TAAR1 antag 51.6, OX1R antag-2 108.3 | OX1R HTRF conf inactive | CHO-K1 HTRF 68.4
CN(C)CCCNc1ccc(-c2nn(C)c(=O)c3ccccc23)cc1[N+](=O)[O-]	OX1R antag-2 118 | OX1R HTRF conf inactive | CHO-K1 HTRF 40
NC(=O)C1CCN(C(=O)c2ccc3c(c2)S(=O)(=O)c2ccccc2C3=O)CC1	OX1R antag-2 88.0 | OX1R HTRF conf 59.8 | CHO-K1 HTRF 69.9
CC(C)CNC(=S)N(CCN(C)C)Cc1cc2cc3c(cc2[nH]c1=O)OCO3	none
Cc1c(NS(=O)(=O)c2cccc(C(=O)NCc3ccc(Cl)cc3)c2)c(=O)n(-c2ccccc2)n1C	OX1R antag-2 84 | OX1R HTRF conf 84 | CHO-K1 HTRF inactive
CCOCC(=O)N1CCN(c2ccc([N+](=O)[O-])cc2)CC1	OX1R antag-2 83 | OX1R HTRF conf inactive | CHO-K1 HTRF 29
CCC(=O)N1CCc2cc(-c3csc(NC(=O)c4ccco4)n3)ccc21	OX1R antag-2 93.7 | OX1R HTRF conf 65.6 | CHO-K1 HTRF inactive
O=[N+]([O-])c1ccc(C[n+]2ccc(Cc3ccccc3)cc2)cc1	OX1R antag-2 111.5 | OX1R HTRF conf 72.5 | CHO-K1 HTRF 48.1
O=c1[nH]c(=O)n(Cc2ccc(Oc3ccccc3)cc2)cc1Br	none
Nc1nnc(SCC(=O)OCC(=O)NC2CCCCC2)s1	none
Cc1ccc(CNC(=O)CCCn2c(=O)c3ccccc3n(CC(=O)NC3CCCC3)c2=O)cc1	none
COc1ccc2nc3oc(C(=O)N4CCC(C(N)=O)CC4)cc3cc2c1	OX1R antag-2 154 | OX1R HTRF conf inactive | CHO-K1 HTRF 38
Cc1nc2[nH]onc2c2nccc(=O)c12	OX1R antag-2 121 | OX1R HTRF conf inactive | CHO-K1 HTRF 38
CC(C)(C)c1ccc(S(=O)(=O)/N=C2\C=C(NS(=O)(=O)c3ccccc3)C(=O)c3ccccc32)cc1	OX1R antag-2 88.1 | OX1R HTRF conf inactive | CHO-K1 HTRF inactive
[N-]=[N+]=NCC/C=C\C1NS(=O)(=O)OCC1O (centres undefined)	none
CCCc1cc(=O)oc2c(CN3CCCC3)c(O)ccc12	OX1R antag-2 94.4 | OX1R HTRF conf inactive | CHO-K1 HTRF inactive
C/C=N/NC(=O)c1cc(Br)ccc1O	OX1R antag-2 77.1 | OX1R HTRF conf inactive | CHO-K1 HTRF inactive
COc1cc(NS(=O)(=O)c2c(C)[nH]c(C)c2C(=O)N2CCCCC2)cc(OC)c1OC	none
CCN(C(=O)COC(=O)c1cc(S(=O)(=O)Nc2c(C)n(C)n(-c3ccccc3)c2=O)ccc1Cl)C1CCCCC1	OX1R antag-2 80 | OX1R HTRF conf 86 | CHO-K1 HTRF inactive
O=C(NC(=S)Nc1nc(-c2ccccc2)cs1)c1ccco1	OX1R antag-2 79.2 | OX1R HTRF conf 62.8 | CHO-K1 HTRF inactive
CC(Nc1nc(-c2ccccc2)nc2ccccc12)c1ccccc1 (centres undefined)	none
CCc1ccc(C2CC(=O)N3CN(c4ccccc4)CSC3=C2C#N)cc1 (centres undefined)	none
CCc1ccc(C(=O)OCC(=O)N2CCCCCC2)cc1	none (no result: GPR7 antagonist)
O=C(COC(=O)c1c[nH]c2ccccc12)Nc1ccccc1	none (no result: GPR7 antagonist)
Cc1nnc(N/N=C/c2cc(C)n(-c3ccc(F)cc3)c2C)n1N	OX1R antag-2 91.6 | OX1R HTRF conf inactive | CHO-K1 HTRF inactive
CNC(=O)COc1ccc2oc3c(c2c1)CCCC3	none
NS(=O)(=O)c1ccc(NC(=O)COC(=O)C23CC4CC(CC(C4)C2)C3)cc1	none
O=c1c[n+]([O-])c2ccccc2n1OCc1c(F)cccc1F	OX1R antag-2 81 | OX1R HTRF conf inactive | CHO-K1 HTRF 53
CC1CCCN(C(=O)CNC(=O)c2ccco2)C1 (centres undefined)	none
COc1ccc(CCNC(=O)c2noc(C(C)C)c2[N+](=O)[O-])cc1OC	none
CC[n+]1ccc(/C=C2\Sc3ccccc3N2CCCS(=O)(=O)[O-])c2ccccc21	OX1R antag-2 96.6 | OX1R HTRF conf inactive | CHO-K1 HTRF inactive
Cc1ccc(Nc2nc3nonc3[nH]c2=O)cc1C	OX1R antag-2 78.2 | OX1R HTRF conf inactive | CHO-K1 HTRF inactive
CC1(C)CC(=O)c2c(nc(SCC(=O)Nc3nsc(-c4ccccc4)n3)c(C#N)c2-c2ccccc2)C1	none
Clc1ccc(CN(Cc2ccccc2)C(c2cccs2)c2nnnn2C2CCCC2)cc1 (centres undefined)	none
COc1ccc(-c2cc(C#N)nc(NN)n2)cc1	none
Clc1ccccc1C1CC(c2ccccc2)Nc2ncnn21 (centres undefined)	OX1R antag-2 79 | OX1R HTRF conf inactive | CHO-K1 HTRF inactive
CCN(CCCNC(=O)C1CCN(S(=O)(=O)c2cccc3nonc23)CC1)Cc1ccccc1	OX1R antag-2 91.7 | OX1R HTRF conf inactive | CHO-K1 HTRF 43.8
CS(=O)(=O)N1CCCC(C(=O)NCc2cccs2)C1 (centres undefined)	none
Cc1nnc(N/N=C/c2ccccc2O)n1N	OX1R antag-2 160.1 | OX1R HTRF conf inactive | CHO-K1 HTRF inactive
Cc1cc(=O)n(C)c(=O)n1CCCCOc1ccc([N+](=O)[O-])cc1	OX1R antag-2 104.3 | OX1R HTRF conf inactive | CHO-K1 HTRF inactive
O=C(Nc1ncccc1Cl)c1cc2ccccc2o1	none
Cc1ccc(N2CC(C(=O)OCc3ccc([N+](=O)[O-])cc3)CC2=O)cc1 (centres undefined)	none
CCN1C(=O)/C(=C/c2cc(C)n(C)c2C)SC1=Nc1ccc(OC)cc1	OX1R antag-2 127 | OX1R HTRF conf inactive | CHO-K1 HTRF inactive
Cc1c(C#N)c(O)n(CCO)c(=O)c1N=Nc1ccc(S(N)(=O)=O)cc1	OX1R antag-2 161 | OX1R HTRF conf 64 | CHO-K1 HTRF 83
COC(=O)c1ccc(NC(=O)CSc2nnc(C)n2CC2CCCO2)cc1 (centres undefined)	OX1R antag-2 89.1 | OX1R HTRF conf inactive | CHO-K1 HTRF inactive
Cc1ccc2c(ccc[n+]2CC(=O)c2ccccc2)c1	OX1R antag-2 83.8 | OX1R HTRF conf inactive | CHO-K1 HTRF 40.0
Cc1ccc(C(=O)NC(=S)NNC(=O)c2ccc([N+](=O)[O-])cc2)cc1	none
CCn1c(C)[n+](CCOC(C)=O)c2cc(Cl)c(Cl)cc21	OX1R antag-2 87.6 | OX1R HTRF conf inactive | CHO-K1 HTRF inactive

Screening results: PubChem BioAssay, The Scripps Research Institute Molecular Screening Center
